Results on 19 molecules are retold here after ChEMBL document CHEMBL6092225, “Design, Synthesis, and Biological Evaluation of [1,2,5]Oxadiazolo[3,4-b]pyridin-7-ol as Mitochondrial Uncouplers for the Treatment of Obesity and Metabolic Dysfunction-Associated Steatohepatitis” (J Med Chem, 2024).

Data set [1] is described as follows: (§1) Induction of oxygen consumption rate in rat L6 cells upto 200 uM measured for 90 mins by Seahorse assay relative to BAM15. It counts as functional. Particulars: 1.5 h, up to 200 µM.
Data set [2] can be described thus: Induction of oxygen consumption rate in rat L6 cells measured for 90 mins by Seahorse assay. The class given is functional, cell-based.
Data set [3] relates to L6. The description is as §1. It counts as functional.
Data set [4] has as its system Mus musculus. The data set is described as follows: Effect on calorie intake in diet-induced Gubra-Amylin NASH C57BL/6 mouse model of MASH at 200 mg/kg, po. The class given is functional, organism-based. The gist of the method:
(§2)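 Male C57BL/6 mice, GAN diet from 5/6 weeks old for 33 weeks, then single-housed and stratified by baseline body weight and body composition. Fed GAN diet alone or GAN diet admixed with compound at 200 mg/kg for 4 weeks, fresh compound daily. Body weight and food intake measured daily, body composition weekly by EchoMRI, organs weighed at end.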

A short description of data set [5]: Toxicity in C57BL/6 mouse assessed as drug tolerance upto 1000 mg/kg, po measured for 24 hrs. It counts as organism-based. To be noted: in vivo. Put shortly: (§3)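 Male C57BL/6 mice, 9 weeks old, given vehicle or compound at 30, 100, 300 or 1000 mg/kg by single oral gavage. Monitored 24 h after dosing for core temperature by rectal probe, body weight and food intake. n = 3, mean ± SEM.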

For data set [6], the system named is Mus musculus. The data set can be described thus: Anti-obesity activity in diet-induced Gubra-Amylin NASH C57BL/6 mouse model of MASH assessed as decrease in liver triglyceride level at 200 mg/kg, po for 4 weeks. It counts as functional, organism-based. The gist of the method: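 GAN-diet male C57BL/6 mice dosed 200 mg/kg daily in food for 4 weeks. Liver harvested at end, frozen in liquid nitrogen, lipid extracted. Extract heated 10 min at 37 °C, then triglyceride measured by colorimetric assay and normalized to initial grams extracted.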

For data set [7], the system named is Mus musculus. The data set is described as follows: Effect on liver mass in diet-induced Gubra-Amylin NASH C57BL/6 mouse model of MASH at 200 mg/kg, po for 4 weeks. The class given is functional, organism-based. The gist of the method: as §2
For data set [8], the system named is Mus musculus. The data set can be described thus: Anti-obesity activity in diet-induced Gubra-Amylin NASH C57BL/6 mouse model of MASH assessed at 200 mg/kg, po for 4 weeks by EchoMRI analysis.
For data set [9], the system named is Mus musculus. The data set can be described thus: Anti-obesity activity in diet-induced Gubra-Amylin NASH C57BL/6 mouse model of MASH assessed as decrease in fat mass at 200 mg/kg, po for 4 weeks by EchoMRI analysis. It counts as functional, organism-based. The gist of the method: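 Male C57BL/6 mice kept on GAN diet for 33 weeks, then fed GAN diet with or without compound admixed at 200 mg/kg daily for 4 weeks. Fat and lean mass measured weekly by EchoMRI.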

Data set [10] can be described thus: Toxicity in C57BL/6 mouse assessed as change in appetite at 30 to 1000 mg/kg, po measured for 24 hrs. The class given is organism-based. Particulars: in vivo, dose 30-1000 mg/kg. The gist of the method:
as §3

Data set [11] deals with Mus musculus. The data set is described as follows: Anti-obesity activity in diet-induced Gubra-Amylin NASH C57BL/6 mouse model of MASH assessed as decrease in plasma ALT level at 200 mg/kg, po for 4 weeks. The class given is functional, organism-based. The gist of the method: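 GAN-diet male C57BL/6 mice given compound admixed in diet at 200 mg/kg daily for 4 weeks. Terminal EDTA plasma taken by cardiac puncture under isoflurane. ALT activity measured by kit assay, samples diluted 1:8 in ALT assay buffer.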

The test system of data set [12] is Mus musculus. The data set is described as follows: Anti-obesity activity in diet-induced Gubra-Amylin NASH C57BL/6 mouse model of MASH assessed as decrease in NAFLD activity score at 200 mg/kg, po for 4 weeks. It counts as functional, organism-based. The gist of the method: as §2
The test system of data set [13] is Mus musculus. The data set can be described thus: Effect on fibrosis stage of liver in diet-induced Gubra-Amylin NASH C57BL/6 mouse model of MASH at 200 mg/kg, po for 4 weeks. It counts as functional, organism-based.
Data set [14] can be described thus: Toxicity in C57BL/6 mouse assessed as change in body weight at 30 to 1000 mg/kg, po measured for 24 hrs. The class given is organism-based. To be noted: in vivo, dose 30-1000 mg/kg. The gist of the method: as §3
Data set [15] relates to L6. The data set can be described thus: Induction of oxygen consumption rate in rat L6 cells at 10 uM measured for 90 mins in presence of oligomycin by Seahorse assay. It counts as functional, cell-based. Put shortly: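 L6 myoblasts in unbuffered DMEM with pyruvate and glutamine (pH 7.4) on Seahorse XF. Mitochondrial stress test: oligomycin 1 µM or vehicle injected, then compound at 10 µM, then antimycin A 10 µM plus rotenone 1 µM at set times. n = 3 wells per condition, mean ± SEM.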

The nature of data set [16]: Toxicity in C57BL/6 mouse assessed as change in body temperature at 30 to 1000 mg/kg, po measured for 24 hrs. To be noted: in vivo, dose 30-1000 mg/kg. It counts as organism-based. Put shortly: as §3
Data set [17] is described as follows: Induction of oxygen consumption rate in rat L6 cells assessed as increase in respiration at 10 uM measured for 90 mins in presence of BAM15 by Seahorse assay relative to control. It counts as functional. To be noted: 1.5 h.

The source made the active and inactive calls. The calls are words filed in the database; no cut-off is given here.

The EC50 is the concentration that produces a half-maximal response. As for `CC(C)(C)Oc1ccc(Nc2cnc3nonc3c2O)cc1`, in [1], the Activity is 20%. Moreover, the EC50 in [2] (read-out: EC50) is 6 µM.

As for `Oc1c(Nc2ccccc2-c2ccccc2)cnc2nonc12`, the result in the data set with L6 [3] was inactive. Moreover, the EC50 entry in data set [2] is on record as “Not_active”.

For the molecule `Oc1c(Nc2ccc(-c3ccccc3F)cc2)cnc2nonc12`, the outcome in the data set on L6 [3] was inactive. For the same molecule, in [2], the concentration giving a half-maximal response (EC50) entry is reported as “Not_active”.

Take `Oc1c(Nc2ccc(-c3cccc(Cl)c3)cc2)cnc2nonc12`: the result in the data set with Mus musculus [4] and with Mus musculus [13] was inactive. Further, the Activity result is “Non-toxic” in data set [5]; “Not active; No Significant Change In Liver Mass Was Observed But Showed Improvements In Fatty Liver Disease Phenotypes” in the data set with Mus musculus [7]; “Active; Activity Of Drug Indicates Improved Body Composition” in the data set with Mus musculus [9]; “Non-toxic” in data set [10]; “Active; The Occurence Is Due To Decreased Hepatic Steatosis” in the data set on Mus musculus [12]; “Non-toxic” in [14]. The Activity entry with L6 [15] was “Active; Action Of Drug Suggests Proton Transport Into Matrix Independent Of Atp Synthase; Activity Of Drug Requires Electron Transport Chain Activity”; in data set [16], “Non-toxic”; in [17] it was 300%. For the same molecule, the result in the data set on Mus musculus [6], with Mus musculus [8] and in the data set on Mus musculus [11] was Active.

Turning to `Oc1c(Nc2ccc(-c3ccc(F)c(F)c3)cc2)cnc2nonc12`, the result with L6 [3] was inactive. In data set [2], the EC50 entry is recorded as “Not_active”.

Take `Oc1c(Nc2ccc(-c3cccc(Cl)c3Cl)cc2)cnc2nonc12`: the outcome in the data set on L6 [3] was inactive. The EC50 result in data set [2] was “Not_active”.

Regarding `CCCCc1ccc(Nc2cnc3nonc3c2O)cc1`, the EC50 in [2] (read-out: EC50) worked out at 1 µM.

Regarding `Oc1c(Nc2ccc(F)nc2)cnc2nonc12`, the result with L6 [3] was inactive. Further, in [2], the 50% effective concentration (EC50) result is given as “Not_active”.

For the molecule `CC1(C)c2ccccc2-c2ccc(Nc3cnc4nonc4c3O)cc21`, the result in the data set on L6 [3] was inactive. In data set [2], the concentration giving a half-maximal response (EC50) result is “Not_active”.

As for `Oc1c(Nc2ccc(C(F)(F)F)nc2)cnc2nonc12`, the result with L6 [3] was inactive. Moreover, the EC50 result in [2] was “Not_active”.

Consider `Oc1c(Nc2ccc(-c3cc(F)ccc3F)cc2)cnc2nonc12`, for which the outcome in the data set on L6 [3] was inactive. Besides, the concentration for a half-maximal effect (EC50) result in data set [2] is “Not_active”.

With `CC(=O)c1ccc(Nc2cnc3nonc3c2O)cc1`, the outcome with L6 [3] was inactive. Also, the EC50 result in data set [2] is given as “Not_active”.

With `Oc1c(-c2ccc(-c3ccc(F)cc3)cc2)cnc2nonc12`, in the data set with L6 [3], the result was inactive. Also, in data set [2], the half-maximal effective concentration (EC50) entry is listed as “Not_active”.

`N#Cc1ccc(Nc2cnc3nonc3c2O)cc1`: the result in the data set with L6 [3] was inactive. In data set [2], the EC50 result was “Not_active”.

`Oc1c(Nc2cccc(-c3ccccc3)c2)cnc2nonc12` came in with an Activity in data set [1] of 20%. Also, the concentration giving a half-maximal response (EC50) in data set [2] (read-out: EC50) was found to be 6 µM.

In turn, `Oc1c(Nc2ccc(-c3ccc(F)cc3)cc2)cnc2nonc12` came in with an Activity in [1] of 60%.

As to `Oc1c(Nc2ccc(-c3ccc(C(F)(F)F)cc3)cc2)cnc2nonc12`, the result in the data set on L6 [3] was inactive. The 50% effective concentration (EC50) entry in data set [2] was “Not_active”.

For the molecule `Oc1c(Nc2ccc(-c3cccc(F)c3F)cc2)cnc2nonc12`, the outcome in the data set with L6 [3] was inactive. The EC50 result in data set [2] is given as “Not_active”.

Regarding `Oc1c(Nc2ccc(-c3ccc(Cl)cc3)cc2)cnc2nonc12`, the Activity in [1] turned out to be 57%.
